# B1: moesin-FERM: FERM domain of human moesin (residues 1–346), recombinant (protein)
# chain: MPKTISVRVTTMDAELEFAIQPNTTGKQLFDQVVKTIGLREVWFFGLQYQDTKGFSTWLKLNKKVTAQDVRKESPLLFKFRAKFYPEDVSEELIQDITQRLFFLQVKEGILNDDIYCPPETAVLLASYAVQSKYGDFNKEVHKSGYLAGDKLLPQRVLEQHKLNKDQWEERIQVWHEEHRGMLREDAVLEYLKIAQDLEMYGVNYFSIKNKKGSELWLGVDALGLNIYEQNDRLTPKIGFPWSEIRNISFNDKKFVIKPIDKKAPDFVFYAPRLRINKRILALCMGNHELYMRRRKPDTIEVQQMKAQAREEKHQKQMERAMLENEKKKREMAEKEKEKIEREKEE
# Assays:
# [1] = tested on: TMR-CLS/POPC/POPS liposome; assay type: binding, human; conditions: added alone, before moesin-FERM; 15% POPS/85% POPC; 0.3 mM CaCl2; 575 nm
# Procedure, shortened: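 TMR-CLS was extruded (400-nm filter) into 15% POPS/85% POPC liposomes at 1:1000 peptide:lipid and diluted to about 5 nM in 50 mM Tris–HCl, 150 mM NaCl, 0.3 mM CaCl₂, pH 7.4. Additions carried 5 nM liposome. First 3 µM Ca/CaM, then moesin-FERM (400 nM, then 100 nM steps). TMR emission was recorded continuously at 575 nm (excitation 542 nm).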
# CaM (calmodulin) = experiment: Direct interaction between moesin-FERM and CaM; assay type: binding; conditions: up to 10 µM moesin-FERM; 0.3 mM CaCl2; ex 340 nm
molecule,measurement,setting,value
B1,change in TMR fluorescence of TMR-CLS/POPS liposome on addition,[1],decrease of TMR fluorescence emission
same,change in IAEDANS fluorescence emission of IAEDANS-CaM,CaM (calmodulin),little change in the IAEDANS fluorescence emission
